The list is not random: actives were taken first. Their share in the collection is about 0.89%.
NTR1 agonist – NTR1 (human) agonism | P30989 | NTR1-U2OS beta-arrestin-GFP spot imaging, agonist mode | activation, % at 20 µM | 0.17% of 330,000 active | AID 493036;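 active = activation at or above 40% of the spot to cytoplasm intensity ratio, with at least 20 cells analyzed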
Target sequence (P30989 whole entry, looked up): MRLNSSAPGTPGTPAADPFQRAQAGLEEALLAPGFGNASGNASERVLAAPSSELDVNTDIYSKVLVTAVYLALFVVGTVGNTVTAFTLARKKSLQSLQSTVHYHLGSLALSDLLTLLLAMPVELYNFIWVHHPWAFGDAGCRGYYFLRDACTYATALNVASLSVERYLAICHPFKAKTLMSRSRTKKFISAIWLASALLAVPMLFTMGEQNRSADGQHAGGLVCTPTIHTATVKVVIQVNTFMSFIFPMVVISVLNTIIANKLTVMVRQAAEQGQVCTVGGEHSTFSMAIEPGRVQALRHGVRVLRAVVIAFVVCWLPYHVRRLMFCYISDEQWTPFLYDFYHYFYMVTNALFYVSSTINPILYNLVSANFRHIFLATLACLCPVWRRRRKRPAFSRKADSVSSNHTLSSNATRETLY
V-ATPase pHluor – regulators of yeast V-ATPase proton transport; AID 504577; S. cerevisiae, pHLuorin cytosolic pH fluorescence; 0.37% of 350,000 active; response, % at 10 µM; in the data active = response mostly above about 7.3%, no sharp cut-off; inactive = mostly below about 5.4%; note: actives read high
Xi reactivation – activators of X-chromosome reactivation in mouse fibroblasts; XiGFP mouse fibroblasts, % GFP-positive cells imaging, 3 d; cells co-treated with 5-aza-dC sensitizer; scaled so ellipticine positive control = 100%; activation, % at 7.58 µM; 0.055% of 360,000 active; AID 743238;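 active = mean normalized replicate activation at least 10% and every replicate at or above 10%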
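System: 68-5-11 XiGFP fibroblast line; Timing: 3 days compound exposure; Compound dosing: one concentration, pinned; Benchmarks: positive control ellipticine, 6 µM final; Buffer or medium: DMEM containing 5-aza-dC.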
T cell HTS – modulates CD8 T cell binding to vesicles | 2C CD8+ T cell-vesicle binding, flow cytometry; stronger effect = lower value | response (vesicle binding), % at 7 µM | 0.068% of 330,000 active | AID 2052;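 active = response, share of CD8 T cells binding vesicles, and their 90th percentile fluorescence all below set limits, cut at about 80% in these data, passing the limit was not always enough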;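 note: values below 100% mean blocked vesicle binding to the CD8+ T cells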
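Assay system: 2C TCR transgenic mouse naive CD8+ T cells, MACS-purified | Read-out: CD8+ gate FL2 mean fluorescence as % of same-row positive control | Signal: High-throughput flow cytometry with anti-B7-1 and anti-CD8 staining | Timing: Binding step 1.5 h, 37 °C, antibody labelling 20 min, ice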
MIN6 prolif – induces beta-cell replication in MIN6 cells; MIN6 cells proliferation, ATPlite luminescence, 48 h; cells starved in 0.2% serum; 100% = growth in 10% serum; proliferation, % at 10 µM; 0.29% of 330,000 active; AID 2380;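 active = compounds whose signal lies at least 3.5 SD above the mean of all wells on their plate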
Arrestin-AP2 inh – blocks beta-arrestin peptide binding to AP2 adaptin. FITC-arrestin peptide / GST-AP2 beads, flow cytometry; AP2 beta2 appendage carries R879A mutation. inhibition, % at 10 µM. 0.31% of 340,000 active;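 active = inhibition above a set limit, near 3 SD of compounds lacking own fluorescence, cut at about 54% in these data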
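System: GST-AP2 R879A glutathione beads. Medium: PBS with 0.05% Tween 20 and 0.1% BSA. Also added: FITC-arrestin peptide, 50 nM. Incubation: 12 min plus 1 h, RT. Measured by: high-throughput flow cytometry of beads, ex 488, em 535 nm. Evaluation: percent drop in bead-associated FITC signal.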
V-ATPase pH SP – modulates yeast V-ATPase proton transport | S. cerevisiae pHLuorin cytosolic pH | 2% of 980 active | response, % at 10 µM | shares compounds with V-ATPase pHluor; in the data active = response above about 24%
Large screens that a line does not name were inactive (follow-up assays come after a bar, where shown); ! = not confirmed by another sample.

COc1ccc(N(CC(=O)N/N=C/c2ccc(C(=O)O)cc2)S(=O)(=O)c2ccc(NC(C)=O)cc2)cc1	none
Cc1cccn2c(=O)c(/C=C(\C#N)C(=O)NC3CCS(=O)(=O)C3)c(Oc3ccc(F)cc3)nc12 (centres undefined)	none
Cc1cccn2c(=O)c(/C=C(\C#N)C(=O)NC3CCS(=O)(=O)C3)c(N3CCC(C)CC3)nc12 (centres undefined)	V-ATPase pHluor 15 | V-ATPase pH SP inactive
O=C(Nc1ccccc1OC(F)F)c1ccccc1	V-ATPase pHluor 11 (no result: Xi reactivation) | V-ATPase pH SP inactive
C[C@@H]1CCCCO[C@H](CN(C)C(=O)Nc2ccc3c(c2)OCO3)[C@H](C)CN([C@H](C)CO)C(=O)c2cc(NS(=O)(=O)c3cn(C)cn3)ccc2O1	none (no result: NTR1 agonist, V-ATPase pHluor, T cell HTS, MIN6 prolif, Arrestin-AP2 inh)
COc1ccc(OC)c(/C=N/n2c(C)nc3ccccc3c2=O)c1	none
COc1ccc2cc(S(=O)(=O)N3CCN(C)CC3)ccc2c1	V-ATPase pHluor 13 (no result: Xi reactivation) | V-ATPase pH SP inactive
O=C(Nc1ccccc1OC(=O)c1ccccc1)c1ccccc1	V-ATPase pHluor 15 (no result: NTR1 agonist, Xi reactivation, T cell HTS, MIN6 prolif) | V-ATPase pH SP inactive
C[C@@H]1CCCCO[C@@H](CN(C)C(=O)Nc2ccc(C(F)(F)F)cc2)[C@@H](C)CN([C@H](C)CO)C(=O)c2cc(NC(=O)Nc3ccc(C(F)(F)F)cc3)ccc2O1	none (no result: NTR1 agonist, V-ATPase pHluor, T cell HTS, MIN6 prolif, Arrestin-AP2 inh)
C[C@@H]1Cn2cnc(C(=O)N[C@@H](C)c3ccccc3)c2C(=O)N1	V-ATPase pHluor 4.2 (no result: NTR1 agonist, T cell HTS, MIN6 prolif, Arrestin-AP2 inh) | V-ATPase pH SP inactive
C[C@@H]1CN([C@@H](C)CO)C(=O)c2cc(NC(=O)Nc3ccccc3)ccc2O[C@@H](C)CCCCO[C@@H]1CN(C)S(=O)(=O)c1cccs1	none (no result: NTR1 agonist, V-ATPase pHluor, T cell HTS, MIN6 prolif, Arrestin-AP2 inh)
COCC(=O)Nc1ccc2c(c1)C(=O)N(C)C[C@@H](OC)[C@@H](C)CN(C(=O)C1CCCC1)[C@@H](C)CO2	none (no result: NTR1 agonist, V-ATPase pHluor, T cell HTS, MIN6 prolif, Arrestin-AP2 inh)
COc1cc2ccccc2cc1C(=O)N/N=C/c1cccnc1	V-ATPase pHluor 21 | V-ATPase pH SP inactive
Cc1ccc(C(=O)CSc2nnc(-c3ccccc3)o2)cc1	none (no result: Xi reactivation) | V-ATPase pH SP inactive
Cc1sc(-c2ccccn2)nc1OC(=O)c1ccc(F)cc1F	V-ATPase pHluor 11 (no result: NTR1 agonist, MIN6 prolif) | V-ATPase pH SP inactive
Cc1ccc(C(=O)NNC(=O)CCn2nnc3ccccc32)cc1	V-ATPase pHluor 11 | V-ATPase pH SP inactive
Cc1n[nH]c(=S)n1-c1ccccc1	none
O=C1CN(S(=O)(=O)Cc2ccccc2)C[C@@H]2[C@H](c3ccc(C#Cc4ccccc4)cc3)[C@@H](CO)N12	none (no result: NTR1 agonist, V-ATPase pHluor, T cell HTS, MIN6 prolif, Arrestin-AP2 inh)
CCOC(=O)CCCCCC(=O)Nc1ccc2c(c1)C(=O)N([C@@H](C)CO)C[C@H](C)[C@H](CN(C)S(=O)(=O)c1ccc(F)cc1)O2	none (no result: NTR1 agonist, V-ATPase pHluor, T cell HTS, MIN6 prolif, Arrestin-AP2 inh)
COc1ccc(-c2cn(CC[C@@H]3CC[C@@H](NS(=O)(=O)c4ccccc4C)[C@@H](CO)O3)nn2)cc1	none (no result: NTR1 agonist, V-ATPase pHluor, T cell HTS, MIN6 prolif, Arrestin-AP2 inh)
O=C(c1ccc([N+](=O)[O-])o1)N1CCN(c2nc3c(F)cc(F)cc3s2)CC1	V-ATPase pHluor 31 | V-ATPase pH SP 40
OCCC1CN(Cc2ccccc2OC2CCCC2)CCN1Cc1ccsc1 (centres undefined)	V-ATPase pHluor 8.4 | V-ATPase pH SP inactive
Cc1n[nH]c(=S)n1Cc1ccccc1	V-ATPase pHluor 9.8 | V-ATPase pH SP inactive
O=C(/C=C/c1cn(-c2ccccc2)nc1-c1ccccc1)Nc1ccc(C(=O)O)cc1	none
COCC(=O)N(C)C[C@H]1Oc2ncc(-c3ccc(C#N)cc3)cc2C(=O)N([C@H](C)CO)C[C@H]1C	none (no result: NTR1 agonist, V-ATPase pHluor, T cell HTS, MIN6 prolif, Arrestin-AP2 inh)
Cc1ccc(C)c2sc(N3CCN(C(=O)c4ccc([N+](=O)[O-])o4)CC3)nc12	none
COC(=O)c1[nH]c2c(c1C)C(=O)CC(c1cccc(OC)c1)C2 (centres undefined)	V-ATPase pHluor 13 | V-ATPase pH SP inactive
Cc1ccc2[nH]c(=O)c(CN(CCN3CCOCC3)C(=O)Nc3ccccc3F)cc2c1	none (no result: NTR1 agonist, Xi reactivation, T cell HTS, MIN6 prolif)
COc1ccc(OC)c(S(=O)(=O)Nc2c(NC3CCCCC3)c3ccccc3oc2=O)c1	V-ATPase pHluor 9.2 (no result: Xi reactivation) | V-ATPase pH SP inactive

Screening results: PubChem, several laboratories
